Entries after “also recorded” stand apart in the source; their conditions may differ.
Assay: SAD study, safety and tolerability
Format: in vivo, human
Details: for Abdominal discomfort, number of subjects (%) / Cough, number of subjects (%) / Eye swelling, number of subjects (%) / Face injury, number of subjects (%) / Headache, number of subjects (%) / Hot flush, number of subjects (%) / Hyperbilirubinemia, number of subjects (%) / Hypoesthesia, number of subjects (%) / Influenza, number of subjects (%) / Pain in extremity, number of subjects (%) / Proteinuria, number of subjects (%) / Subjects with any TEAEs, number of subjects (%) / Syncope, number of subjects (%): N=6
Summary of the method: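 SAD cohorts were 6 active and 2 placebo healthy males given a single oral dose, with 2 sentinel subjects dosed at least 24 h before the rest. Confinement ran day −1 to day 3, with outpatient visits on days 4 and 7 and follow-up on day 14. Safety covered vital signs, clinical labs, 12-lead ECG, physical exams, and reported or observed AEs, coded with MedDRA 19.1. Counts are subjects with AEs, % of the safety population. Placebo subjects were pooled.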

Cc1nn(Cc2ccc(Br)cc2)c(C)c1NC(=O)CSc1ccccc1 [KM-819]
serious adverse events (SAEs) (SAD): no serious adverse events
bilirubin levels (SAD, 10 mg and 30 mg cohorts, day 2, normal on day 7): increasing trend of bilirubin levels
Abdominal discomfort, number of subjects (%) (single 10 mg, young): 0
Cough, number of subjects (%) (single 10 mg, young): 0
Eye swelling, number of subjects (%) (single 10 mg, young): 0
Face injury, number of subjects (%) (single 10 mg, young): 0
Headache, number of subjects (%) (single 10 mg, young): 0
Hot flush, number of subjects (%) (single 10 mg, young): 0
Hyperbilirubinemia, number of subjects (%) (single 10 mg, young): 2 (33.3)
Hypoesthesia, number of subjects (%) (single 10 mg, young): 0
Influenza, number of subjects (%) (single 10 mg, young): 0
Pain in extremity, number of subjects (%) (single 10 mg, young): 0
Proteinuria, number of subjects (%) (single 10 mg, young): 0
Subjects with any TEAEs, number of subjects (%) (single 10 mg, young): 2 (33.3)
Syncope, number of subjects (%) (single 10 mg, young): 0
Abdominal discomfort, number of subjects (%) (single 30 mg, young): 0
Cough, number of subjects (%) (single 30 mg, young): 0
Eye swelling, number of subjects (%) (single 30 mg, young): 0
Face injury, number of subjects (%) (single 30 mg, young): 0
Headache, number of subjects (%) (single 30 mg, young): 0
Hot flush, number of subjects (%) (single 30 mg, young): 0
Hyperbilirubinemia, number of subjects (%) (single 30 mg, young): 0
Hypoesthesia, number of subjects (%) (single 30 mg, young): 0
Influenza, number of subjects (%) (single 30 mg, young): 0
Pain in extremity, number of subjects (%) (single 30 mg, young): 1 (16.7)
Proteinuria, number of subjects (%) (single 30 mg, young): 0
Subjects with any TEAEs, number of subjects (%) (single 30 mg, young): 2 (33.3)
Syncope, number of subjects (%) (single 30 mg, young): 1 (16.7)
Abdominal discomfort, number of subjects (%) (single 100 mg, young): 0
Cough, number of subjects (%) (single 100 mg, young): 0
Eye swelling, number of subjects (%) (single 100 mg, young): 0
Face injury, number of subjects (%) (single 100 mg, young): 0
Headache, number of subjects (%) (single 100 mg, young): 0
Hot flush, number of subjects (%) (single 100 mg, young): 0
Hyperbilirubinemia, number of subjects (%) (single 100 mg, young): 1 (16.7)
Hypoesthesia, number of subjects (%) (single 100 mg, young): 1 (16.7)
Influenza, number of subjects (%) (single 100 mg, young): 0
Pain in extremity, number of subjects (%) (single 100 mg, young): 0
Proteinuria, number of subjects (%) (single 100 mg, young): 1 (16.7)
Subjects with any TEAEs, number of subjects (%) (single 100 mg, young): 2 (33.3)
Syncope, number of subjects (%) (single 100 mg, young): 0
Abdominal discomfort, number of subjects (%) (single 200 mg, elderly): 0
Cough, number of subjects (%) (single 200 mg, elderly): 0
Eye swelling, number of subjects (%) (single 200 mg, elderly): 0
Face injury, number of subjects (%) (single 200 mg, elderly): 1 (16.7)
Headache, number of subjects (%) (single 200 mg, elderly): 2 (33.3)
Hot flush, number of subjects (%) (single 200 mg, elderly): 1 (16.7)
Hyperbilirubinemia, number of subjects (%) (single 200 mg, elderly): 0
Hypoesthesia, number of subjects (%) (single 200 mg, elderly): 0
Influenza, number of subjects (%) (single 200 mg, elderly): 0
Pain in extremity, number of subjects (%) (single 200 mg, elderly): 0
Proteinuria, number of subjects (%) (single 200 mg, elderly): 0
Subjects with any TEAEs, number of subjects (%) (single 200 mg, elderly): 2 (33.3)
Syncope, number of subjects (%) (single 200 mg, elderly): 0
Abdominal discomfort, number of subjects (%) (single 200 mg, young): 1 (16.7)
Cough, number of subjects (%) (single 200 mg, young): 0
Eye swelling, number of subjects (%) (single 200 mg, young): 0
Face injury, number of subjects (%) (single 200 mg, young): 0
Headache, number of subjects (%) (single 200 mg, young): 0
Hot flush, number of subjects (%) (single 200 mg, young): 0
Hyperbilirubinemia, number of subjects (%) (single 200 mg, young): 0
Hypoesthesia, number of subjects (%) (single 200 mg, young): 0
Influenza, number of subjects (%) (single 200 mg, young): 0
Pain in extremity, number of subjects (%) (single 200 mg, young): 0
Proteinuria, number of subjects (%) (single 200 mg, young): 0
Subjects with any TEAEs, number of subjects (%) (single 200 mg, young): 1 (16.7)
Syncope, number of subjects (%) (single 200 mg, young): 0
Abdominal discomfort, number of subjects (%) (single 400 mg, young): 0
Cough, number of subjects (%) (single 400 mg, young): 0
Eye swelling, number of subjects (%) (single 400 mg, young): 0
Face injury, number of subjects (%) (single 400 mg, young): 0
Headache, number of subjects (%) (single 400 mg, young): 0
Hot flush, number of subjects (%) (single 400 mg, young): 0
Hyperbilirubinemia, number of subjects (%) (single 400 mg, young): 0
Hypoesthesia, number of subjects (%) (single 400 mg, young): 0
Influenza, number of subjects (%) (single 400 mg, young): 0
Pain in extremity, number of subjects (%) (single 400 mg, young): 0
Proteinuria, number of subjects (%) (single 400 mg, young): 0
Subjects with any TEAEs, number of subjects (%) (single 400 mg, young): 0
Syncope, number of subjects (%) (single 400 mg, young): 0
overall safety and tolerability (single or multiple doses): generally well tolerated; also recorded: no remarkable or significant safety concerns; also recorded: safe and well tolerated
